The subject of assay [1] is K562. Briefly: Cytotoxicity against human K562 cells after 48 hrs. The assay is classed as functional, cell-based. Conditions: K562, 48 h. An outline of the steps:
(§1)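 Cells were grown in RPMI 1640 with 10% fetal serum, 2 mM L-glutamine, […], penicillin and streptomycin. Log-phase cells were seeded, left 24 h at 37 °C/5% CO2 to attach, then exposed to 0–100 µM compound for 48 h (DMSO <0.1%), five wells per concentration.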

Assay [2] has as its system HeLa. Put plainly: Cytotoxicity against human HeLa cells after 48 hrs. The assay is classed as functional, cell-based. The procedure, abridged: as §1
Assay [3] has as its system HepG2. Briefly: Cytotoxicity against human HepG2 cells after 48 hrs. The assay is classed as functional, cell-based. As to conditions: HepG2, 48 h. The procedure, abridged: as §1
Assay [4] deals with SGC-7901. Briefly: Cytotoxicity against human SGC7901 cells after 48 hrs. The assay is classed as functional, cell-based. As to conditions: SGC-7901, 48 h. The procedure, abridged: as §1
Assay [5] in a line: Inhibition of goat brain tubulin polymerization after 30 mins. Details: species or system Capra hircus. The procedure, abridged: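 Goat brain tubulin was purified by two polymerization–depolymerization cycles. Tubulin (10 µM) was incubated with compound at 0, 10, 20, 40 or 60 µM in buffer containing 20% glycerol and […] at 37 °C, then cooled to 0 °C. Assembly was followed turbidimetrically in a fluorescence plate reader.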

Broadly, the IC50 is the concentration needed to halve the response being measured. A low value points to greater potency in that assay.

With `COc1cc([C@@H]2c3cc4c(cc3[C@@H](OCC/C(=N\S(C)(=O)=O)N(C)C)[C@H]3COC(=O)[C@H]23)OCO4)cc(OC)c1OC`, the half-inhibitory concentration (IC50) amounted to 5.18 µM in assay [1], 2.58 µM in assay [2], 4.17 µM in assay [3] and 3.71 µM in assay [4].
Take `COc1cc([C@@H]2c3cc4c(cc3[C@@H](OCC/C(N)=N\S(C)(=O)=O)[C@H]3COC(=O)[C@H]23)OCO4)cc(OC)c1OC`: the IC50 was 3.48 µM in assay [1], 3.75 µM in assay [2], 2.87 µM in assay [3] and 4.31 µM in assay [4].
The corresponding values for `COc1cc([C@@H]2c3cc4c(cc3[C@@H](OCC/C(=N\S(C)(=O)=O)NCc3ccccc3)[C@H]3COC(=O)[C@H]23)OCO4)cc(OC)c1OC` are 12.1 µM, 11.2 µM, 17.9 µM and 19.2 µM.
`COc1cc([C@@H]2c3cc4c(cc3[C@@H](OCC/C(=N\S(C)(=O)=O)N(C3CCCCC3)C3CCCCC3)[C@H]3COC(=O)[C@H]23)OCO4)cc(OC)c1OC`: the IC50 came to 2.61 µM in assay [1], 4.33 µM in assay [2], 1.95 µM in assay [3] and 3.21 µM in assay [4].
For the compound `CCCN(CCC)/C(CCO[C@@H]1c2cc3c(cc2[C@@H](c2cc(OC)c(OC)c(OC)c2)[C@H]2C(=O)OC[C@@H]21)OCO3)=N/S(C)(=O)=O`, the IC50 is 2.96 µM in assay [1], 2.63 µM in assay [2], 2.14 µM in assay [3] and 2.87 µM in assay [4].
For the compound `COc1cc([C@@H]2c3cc4c(cc3[C@@H](OCC/C(=N\S(C)(=O)=O)N3CCCCC3)[C@H]3COC(=O)[C@H]23)OCO4)cc(OC)c1OC`, the half-maximal inhibitory concentration (IC50) in assay [1] was 9.01 µM; in assay [2], 10.4 µM; in assay [3], 57.1 µM; in assay [4] it was 18.2 µM.
In the case of `COc1cc([C@@H]2c3cc4c(cc3[C@H](O)[C@H]3COC(=O)[C@H]23)OCO4)cc(OC)c1OC` [PODOFILOX], the IC50 in assay [1] came to 4.51 µM; in assay [2], 0.14 µM; in assay [3], 0.51 µM; in assay [4], 0.34 µM; in assay [5], 24 µM.
With `COc1cc([C@@H]2c3cc4c(cc3[C@@H](OCC/C(=N\S(C)(=O)=O)N3CCCC3)[C@H]3COC(=O)[C@H]23)OCO4)cc(OC)c1OC`, the IC50 in assay [1] stood at 8.34 µM; in assay [2], 5.99 µM; in assay [3], 20.8 µM; in assay [4] it was 11.2 µM.
The corresponding values for `COc1cc2c(c(OC)c1OC)-c1ccc(OC)c(=O)cc1[C@@H](NC(C)=O)CC2` [COLCHICINE] are 0.55 µM, 0.1 µM, 0.02 µM and 0.05 µM.

The values are drawn from ChEMBL document CHEMBL2157911, “Synthesis and biological evaluation of a series of podophyllotoxins derivatives as a class of potent antitubulin agents” (Bioorg Med Chem, 2012).
